Broadly, the IC50 is the concentration that inhibits the measured activity by half. The low end stands for greater potency in that assay, the high end for weaker potency in that assay. Usually ED50 stands for the dose at which the effect has come halfway, by size or by number of responders. Broadly, the TD50 is the dose at which the toxic effect under study appears in half of the subjects. Read a low TD50 as greater toxicity.

This is an account of results in ChEMBL document CHEMBL1125676, “Synthesis and structure-activity studies of alkyl-substituted gamma-butyrolactones and gamma-thiobutyrolactones: ligands for the picrotoxin receptor” (J Med Chem, 1991).

For data set [1], the species on record is Mus musculus. As to the kind of experiment: Convulsant potency was determined by measuring the ability to produce seizures in mice. It counts as functional. Put shortly:
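Compound given ip in 30% polyethylene glycol (0.01 mL/g body weight). Mice observed for 30 min for seizure activity. Value is the CD50 for clonic convulsions, from log probit analysis; 95% fiducial limits given.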

Data set [2] addresses GABA-A receptor; anion channel. In words: Binding affinity to picrotoxin site of the Gamma-aminobutyric acid receptor was measured using [35S]TBPS as radioligand. Format: protein-complex assay. Put shortly: (§1)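 Rat cerebral cortex membranes (female Sprague–Dawley) washed and held in 50 mM Tris-citrate pH 7.5. [35S]TBPS at 2 nM final, in NaBr. Incubated in triplicate for 90 min at 25 °C, then filtered and scintillation counted. Nonspecific binding with 10 μM TBPS or 100 μM picrotoxinin. IC50 by log probit from ≥5 concentrations; mean ± SEM of three experiments.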

Data set [3] has as its target GABA-A receptor; anion channel. As to the kind of experiment: Binding affinity to picrotoxin site of Gamma-aminobutyric acid receptor using [35S]TBPS as radioligand. It counts as protein-complex assay, Rattus norvegicus. In short, it runs like this:
as §1

The species entered for data set [4] is Mus musculus. As to the kind of experiment: Anticonvulsant activity in mice by maximal electroshock test. Format: functional. In short, it runs like this:
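Maximal electroshock applied through corneal electrodes after 0.9% NaCl drops on the eyes. Compound given ip in 30% polyethylene glycol (0.01 mL/g). Protection defined as no tonic hind-limb extension past 90°. ED50 from log probit analysis of dose–response data.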

A short description of data set [5]: Neurotoxic effects by rotarod test in mice. Format: ADME, organism-based. The following applies: mouse, in vivo. Put shortly:
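Rotorod test in mice after ip dosing in 30% polyethylene glycol (0.01 mL/g). TD50 from log probit analysis of dose–response data.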
A general note: In the rotarod test animals must keep their balance on a rotating rod.

The species named for data set [6] is Mus musculus. As to the kind of experiment: Anticonvulsant activity in mice by inhibition of pentylenetetrazole induced seizures. Format: functional.
Data set [7] concerns Mus musculus. As to the kind of experiment: Concentration of brain at 10 min was determined after the compound was administered intraperitoneally at a dose 259 mg/kg in mice. To be noted: route intraperitoneal. It counts as functional. Put shortly: (§2)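 Female CF-1 mice dosed ip and decapitated at the set time, n = 3. Cerebral cortex frozen and homogenized at 4 °C in chloroform:methanol 2:1 with an internal standard. Lower phase analysed by capillary GC-FID with splitless injection. Concentration taken from the ratio to the internal standard, corrected for detector response and wet weight. Mean ± SEM.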

Data set [8] deals with Mus musculus. As to the kind of experiment: Concentration of brain at 40 min was determined after the compound was administered intraperitoneally at a dose 259 mg/kg in mice. To be noted: route intraperitoneal. It counts as functional.
Data set [9] concerns Mus musculus. As to the kind of experiment: Concentration of brain at 20 min was determined after the compound was administered intraperitoneally at a dose 259 mg/kg in mice. To be noted: route intraperitoneal. It counts as functional. In short, it runs like this:
as §2

In data set [10] the test system is Mus musculus. As to the kind of experiment: Concentration of brain at 5 min was determined after the compound was administered intraperitoneally at a dose 259 mg/kg in mice. It counts as functional. To be noted: route intraperitoneal. Put shortly:
as §2

Data set [11] concerns Mus musculus. In words: Concentration of brain at 30 min was determined after the compound was administered intraperitoneally at a dose 259 mg/kg in mice. It counts as functional. To be noted: route intraperitoneal. Put shortly: as §2

In the data set listed under Mus musculus [1], `CCC1(C)COC(=O)C1` (stereo not given) had a CD50 of 20 mg/kg. The molecule also showed an IC50 in data set [2] of 55000 µM.
In the data set listed under Mus musculus [1], `CC(C)(C)C1COC(=O)C1` (stereo not given) returned a CD50 of 5.5 mg/kg. The molecule further registered an IC50 in data set [3] of 13000 µM.
On to `CC(C)C1(C)CCSC1=O` (stereo not given), for which the median effective dose (ED50) in the data set listed under Mus musculus [4] was greater than 500 mg/kg; in the data set filed under Mus musculus [6] it was 154 mg/kg. Moreover, in data set [2], the IC50 is 140 µM. In data set [5], this molecule showed a TD50 greater than 500 mg/kg.
Consider `CC1(C)CCSC1=O`, for which the ED50 in the data set listed under Mus musculus [4] is 369 mg/kg; in the data set filed under Mus musculus [6], 208 mg/kg. The molecule also came in with an IC50 in data set [2] of 920 µM. The molecule further displayed a TD50 in [5] of 220 mg/kg.
As to `CCC1(CC)CCSC1=O`, the figures for the ED50 in the data set listed under Mus musculus [4] and in the data set listed under Mus musculus [6] were 374 mg/kg and 104 mg/kg, respectively. In addition, in [2], the IC50 was 260 µM. The molecule also showed a TD50 in data set [5] of 285 mg/kg.
In the case of `CCC1(C)CCOC1=O` (stereo not given), the ED50 was greater than 500 mg/kg in the data set filed under Mus musculus [4] and 259 mg/kg in the data set filed under Mus musculus [6]. Moreover, the Brain concentration with Mus musculus [7] was determined as 1.83 mM; in the data set on Mus musculus [8] it was 0.88 mM; with Mus musculus [9], 1.35 mM; with Mus musculus [10], 2.97 mM; in the data set with Mus musculus [11], 1.21 mM. The TD50 in data set [5] came out at 621 mg/kg. For the same molecule, the IC50 in [3] stood at 2300 µM.
As for `CCC1(C)CC(=O)OC1(C)C` (stereo not given), in the data set filed under Mus musculus [1], the CD50 amounted to 8.2 mg/kg. The same molecule registered an IC50 in data set [3] of 22000 µM.
Turning to `CCC1(CC)CCOC1=O`, the ED50 turned out to be 463 mg/kg in the data set listed under Mus musculus [4] and 191 mg/kg in the data set listed under Mus musculus [6]. Further, in data set [5], the TD50 was 416 mg/kg. The same molecule had an IC50 in data set [3] of 750 µM.
Consider `CC(C)(C)C1CCOC1=O` (stereo not given), for which the figures for the ED50 in the data set listed under Mus musculus [4] and in the data set filed under Mus musculus [6] were 375 mg/kg and 145 mg/kg, respectively. The same molecule registered a TD50 in data set [5] greater than 500 mg/kg. Further, the half-inhibitory concentration (IC50) in data set [3] was 990 µM.
Molecule `CCC1(C)CCSC1=O` (stereo not given) had an IC50 in [2] of 330 µM.
Turning to `CC(C)C1(C(C)C)CCOC1=O`, in [2], the IC50 came out at 220 µM. The same molecule came in with an ED50 in the data set listed under Mus musculus [6] of 137 mg/kg.
Take `CC(C)(C)C1CCSC1=O` (stereo not given): the ED50 in the data set listed under Mus musculus [4] is greater than 500 mg/kg; in the data set listed under Mus musculus [6], 244 mg/kg. In addition, the IC50 in [2] is 190 µM. The molecule further had a TD50 in data set [5] greater than 500 mg/kg.
In the case of `CC(C)C1(C)CCOC1=O` (stereo not given), the median effective dose (ED50) was greater than 500 mg/kg in the data set listed under Mus musculus [4] and 198 mg/kg in the data set listed under Mus musculus [6]. In data set [2], this molecule registered an IC50 of 850 µM. The TD50 in [5] amounted to 278 mg/kg.
As for `CCC1CCOC1=O` (stereo not given), the median effective dose (ED50) in the data set listed under Mus musculus [4] and in the data set filed under Mus musculus [6] was greater than 500 mg/kg each time. In data set [5], this molecule showed a TD50 greater than 500 mg/kg. This molecule also returned an IC50 in data set [3] of 8500 µM.
Consider `CC(C)C1(C(C)C)CCSC1=O`, for which the ED50 in the data set listed under Mus musculus [4] and in the data set listed under Mus musculus [6] was greater than 500 mg/kg each time. The IC50 in data set [2] turned out to be 74 µM. The same molecule gave a TD50 in [5] greater than 500 mg/kg.
`CCC1(C)CSC(=O)C1` (stereo not given): the CD50 in the data set filed under Mus musculus [1] was determined as 3.5 mg/kg.
`CC1CCSC1=O` (stereo not given): the ED50 in the data set listed under Mus musculus [4] and in the data set listed under Mus musculus [6] was 91 mg/kg throughout. In [2], this molecule had an IC50 of 4400 µM.
On to `CC1(C)CCOC1=O`, for which the ED50 in the data set filed under Mus musculus [4] and in the data set listed under Mus musculus [6] was greater than 500 mg/kg throughout. The molecule further showed a TD50 in data set [5] greater than 500 mg/kg. The molecule further gave an IC50 in data set [3] of 9200 µM.
On to `CC(C)C1COC(=O)C1` (stereo not given), for which the CD50 in the data set filed under Mus musculus [1] was 15 mg/kg. Also, the IC50 in data set [2] amounted to 42000 µM.
In the case of `CC(C)C1CCOC1=O` (stereo not given), the ED50 in the data set listed under Mus musculus [4] is greater than 400 mg/kg; in the data set filed under Mus musculus [6] it was 150 mg/kg. In addition, the IC50 in data set [2] is 2000 µM. In data set [5], this molecule returned a TD50 greater than 400 mg/kg.
With `CC(C)C1CCSC1=O` (stereo not given), the ED50 was greater than 500 mg/kg in the data set listed under Mus musculus [4] and 145 mg/kg in the data set listed under Mus musculus [6]. Moreover, the TD50 in data set [5] is greater than 500 mg/kg. Moreover, the IC50 in [3] is 260 µM.
Regarding `CCC1CCSC1=O` (stereo not given), the ED50 in the data set listed under Mus musculus [4] was 232 mg/kg; in the data set listed under Mus musculus [6] it was 414 mg/kg. This molecule showed an IC50 in data set [2] of 1500 µM. The molecule also came in with a TD50 in data set [5] greater than 500 mg/kg.
With `CC1CCOC1=O` (stereo not given), the ED50 in the data set listed under Mus musculus [4] and in the data set listed under Mus musculus [6] was greater than 500 mg/kg in each case. In addition, the IC50 in data set [2] is greater than 10000 µM. In [5], this molecule returned a TD50 greater than 500 mg/kg.
